The record followed here is BindingDB's records for PubMed 32809817 (Griffith University, 2020).

As usually defined, the Kd is the constant that tells how readily two partners part at equilibrium.

For this assay, the target named is T1, Galectin-8 (Homo sapiens, UniProt O00214).
T1 sequence (O00214 whole entry): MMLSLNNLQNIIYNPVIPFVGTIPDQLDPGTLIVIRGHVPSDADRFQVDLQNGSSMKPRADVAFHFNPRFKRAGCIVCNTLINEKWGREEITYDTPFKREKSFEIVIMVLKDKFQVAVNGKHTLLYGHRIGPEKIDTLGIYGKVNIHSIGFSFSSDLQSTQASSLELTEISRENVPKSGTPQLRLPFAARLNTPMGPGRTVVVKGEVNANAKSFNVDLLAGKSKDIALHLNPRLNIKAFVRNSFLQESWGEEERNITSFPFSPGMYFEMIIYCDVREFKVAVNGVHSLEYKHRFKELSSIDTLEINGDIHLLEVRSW
In words: Binding affinity to N-terminal domain of human galectin-8 (8-154 residues) by ITC assay. In outline: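 Untagged galectin-8N (residues 8-154) was expressed in bacteria (IPTG induction 4 h, room temperature) and purified on lactosyl-Sepharose at 4 °C. Protein and ligand were in 20 mM Tris pH 7.5, 100 mM NaCl, 4 mM BME, 5% DMSO and degassed. Ligand (0.5 or 1 mM) was titrated into 100 µM protein over 20-25 × 2.5 µl injections, 150 s apart, at 298 K. Blank-corrected data were fitted to an independent-site model for Kd.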

Compound `OC[C@H]1O[C@@H](O[C@H]2[C@H](O)[C@@H](O)[C@H](O)O[C@@H]2CO)[C@H](O)[C@@H](O)[C@H]1O` [Lactose, anhydrous] displayed a dissociation constant (Kd) of 37.9 µM.
